Where a SMILES comes first, the peptide text is derived from it.
What was measured:
Homo sapiens = species: Homo sapiens; assay: Selectivity ratio of EC50 for human OX2 receptor to EC50 for human OX1 receptor
[1] = molecular target: T1, Orexin/Hypocretin receptor type 1 (Homo sapiens, UniProt O43613); assay: Agonist activity at human OX1 receptor overexpressed in CHO-RD-HGA16 cells assessed as calcium mobilization after 15 mins by fluorescence assay; format: functional, cell-based
T1 sequence (O43613 whole entry): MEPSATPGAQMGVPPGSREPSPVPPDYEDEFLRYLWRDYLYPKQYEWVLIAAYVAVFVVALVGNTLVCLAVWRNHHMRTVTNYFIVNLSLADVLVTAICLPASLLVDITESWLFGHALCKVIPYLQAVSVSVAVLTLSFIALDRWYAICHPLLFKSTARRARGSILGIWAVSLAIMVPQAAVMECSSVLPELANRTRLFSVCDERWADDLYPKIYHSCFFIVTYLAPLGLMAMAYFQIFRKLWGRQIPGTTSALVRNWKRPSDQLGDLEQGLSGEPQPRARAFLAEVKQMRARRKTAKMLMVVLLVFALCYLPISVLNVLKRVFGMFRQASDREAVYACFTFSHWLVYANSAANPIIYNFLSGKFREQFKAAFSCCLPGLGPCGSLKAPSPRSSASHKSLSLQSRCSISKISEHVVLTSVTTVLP
Outline: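 EC50 from 8-point half-log concentration-response curves. Values are means of at least three independent experiments in duplicate, with SEM, or means of two independent duplicate experiments.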

Orexin receptor type 2 = molecular target: T2, Orexin receptor type 2 (Homo sapiens, UniProt O43614); assay: Agonist activity at human OX2 receptor overexpressed in CHO-RD-HGA16 cells assessed as calcium mobilization after 15 mins by fluorescence assay; format: functional, cell-based
T2 sequence (O43614 whole entry): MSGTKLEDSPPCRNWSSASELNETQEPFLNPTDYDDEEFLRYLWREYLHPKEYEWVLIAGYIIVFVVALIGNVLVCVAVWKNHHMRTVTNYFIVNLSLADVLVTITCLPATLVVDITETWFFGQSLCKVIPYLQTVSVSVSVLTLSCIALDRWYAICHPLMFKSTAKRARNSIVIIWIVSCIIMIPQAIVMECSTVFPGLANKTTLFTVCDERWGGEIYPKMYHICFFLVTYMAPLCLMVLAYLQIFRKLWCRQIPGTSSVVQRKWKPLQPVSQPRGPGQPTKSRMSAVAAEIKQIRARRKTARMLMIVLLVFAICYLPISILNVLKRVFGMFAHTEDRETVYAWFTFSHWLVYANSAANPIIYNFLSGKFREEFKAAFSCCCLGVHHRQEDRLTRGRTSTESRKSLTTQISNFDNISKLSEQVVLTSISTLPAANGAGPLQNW

| SMILES | Ratio EC50 (Homo sapiens) | EC50 [1] [nM] | EC50 (Orexin receptor type 2) [nM] |
| --- | --- | --- | --- |
| CC[C@H](C)[C@H](NC(=O)CNC(=O)[C@H](C)NC(=O)[C@H](C)NC(=O)[C@H](Cc1c[nH]cn1)NC(=O)[C@H](CC(N)=O)NC(=O)CNC(=O)[C@H](C)NC(=O)CNC(=O)[C@H](Cc1c[nH]cn1)NC(=O)[C@H](CC(C)C)NC(=O)[C@H](CC(C)C)NC(=O)[C@H](CCC(=O)O)NC(=O)[C@H](Cc1ccc(O)cc1)NC(=O)[C@H](CC(C)C)NC(=O)[C@@H](N)CCCN=C(N)N)C(=O)N[C@@H](CC(C)C)C(=O)N[C@H](C(=O)N[C@@H](CC(C)C)C(N)=O)[C@@H](C)O (H-RLYELLHGAGNHAAGILTL-NH2) | 15 |  |  |
| CC[C@H](C)[C@H](NC(=O)CNC(=O)[C@H](C)NC(=O)[C@H](C)NC(=O)[C@H](Cc1cnc[nH]1)NC(=O)[C@H](CC(N)=O)NC(=O)CNC(=O)[C@H](C)NC(=O)[C@@H]1CCCN1C(=O)[C@H](Cc1cnc[nH]1)NC(=O)[C@H](CC(C)C)NC(=O)[C@H](CC(C)C)NC(=O)[C@H](CCC(=O)O)NC(=O)[C@@H](N)Cc1ccc(O)cc1)C(=O)N[C@@H](CC(C)C)C(=O)N[C@H](C(=O)N[C@@H](CC(C)C)C(N)=O)[C@@H](C)O (H-YELLHPAGNHAAGILTL-NH2) | 0.9 | 2480 | 2180 |
| CC[C@H](C)[C@H](NC(=O)CNC(=O)[C@H](C)NC(=O)[C@H](C)NC(=O)[C@H](C)NC(=O)[C@H](CC(N)=O)NC(=O)CNC(=O)[C@H](C)NC(=O)CNC(=O)[C@H](Cc1cnc[nH]1)NC(=O)[C@H](CC(C)C)NC(=O)[C@H](CC(C)C)NC(=O)[C@H](CCC(=O)O)NC(=O)[C@@H](N)Cc1ccc(O)cc1)C(=O)N[C@@H](CC(C)C)C(=O)N[C@H](C(=O)N[C@@H](CC(C)C)C(N)=O)[C@@H](C)O (H-YELLHGAGNAAAGILTL-NH2) | 0.5 | 3060 | 1580 |
| CC[C@H](C)[C@H](NC(=O)CNC(=O)[C@H](C)NC(=O)[C@H](C)NC(=O)[C@H](Cc1cnc[nH]1)NC(=O)[C@H](CC(N)=O)NC(=O)CNC(=O)[C@@H](C)NC(=O)CNC(=O)[C@H](Cc1cnc[nH]1)NC(=O)[C@H](CC(C)C)NC(=O)[C@H](CC(C)C)NC(=O)[C@H](CCC(=O)O)NC(=O)[C@@H](N)Cc1ccc(O)cc1)C(=O)N[C@@H](CC(C)C)C(=O)N[C@H](C(=O)N[C@@H](CC(C)C)C(N)=O)[C@@H](C)O | 0.6 | 3070 | 1920 |
| CC[C@H](C)[C@H](NC(=O)CNC(=O)[C@H](C)NC(=O)[C@H](C)NC(=O)[C@H](Cc1cnc[nH]1)NC(=O)[C@H](CC(N)=O)NC(=O)CNC(=O)[C@H](C)NC(=O)CNC(=O)[C@H](Cc1cnc[nH]1)NC(=O)[C@H](CC(C)C)NC(=O)[C@H](CC(C)C)NC(=O)[C@H](CCC(=O)O)NC(=O)[C@@H]1CCCN1)C(=O)N[C@@H](CC(C)C)C(=O)N[C@H](C(=O)N[C@@H](CC(C)C)C(N)=O)[C@@H](C)O (H-PELLHGAGNHAAGILTL-NH2) | 2.4 | 1370 | 3250 |
| CC[C@H](C)[C@H](NC(=O)CNC(=O)[C@H](C)NC(=O)[C@H](C)NC(=O)[C@H](Cc1c[nH]cn1)NC(=O)[C@H](CC(N)=O)NC(=O)CNC(=O)[C@H](C)NC(=O)CNC(=O)[C@H](Cc1c[nH]cn1)NC(=O)[C@H](CC(C)C)NC(=O)[C@@H](N)CC(C)C)C(=O)N[C@@H](CC(C)C)C(=O)N[C@H](C(=O)N[C@@H](CC(C)C)C(N)=O)[C@@H](C)O (H-LLHGAGNHAAGILTL-NH2) | 0.7 | 1380 | 947 |
| CC[C@H](C)[C@H](NC(=O)CNC(=O)[C@H](C)NC(=O)[C@H](C)NC(=O)[C@H](Cc1c[nH]cn1)NC(=O)[C@H](CC(N)=O)NC(=O)CNC(=O)[C@H](C)NC(=O)CNC(=O)[C@H](Cc1c[nH]cn1)NC(=O)[C@H](CC(C)C)NC(=O)[C@H](CC(C)C)NC(=O)[C@H](CCC(=O)O)NC(=O)[C@@H](N)Cc1ccc(O)cc1)C(=O)N[C@@H](CC(C)C)C(=O)N[C@H](C(=O)N[C@@H](CC(C)C)C(N)=O)[C@@H](C)O | 23 |  |  |

Continued, values first:

| Ratio EC50 (Homo sapiens) | EC50 [1] [nM] | EC50 (Orexin receptor type 2) [nM] | SMILES |
| --- | --- | --- | --- |
| 0.3 | 535 | 156 | CC[C@H](C)[C@H](NC(=O)CNC(=O)[C@H](C)NC(=O)[C@H](C)NC(=O)[C@H](Cc1cnc[nH]1)NC(=O)[C@H](CC(N)=O)NC(=O)CNC(=O)[C@H](C)NC(=O)CNC(=O)[C@H](Cc1cnc[nH]1)NC(=O)[C@@H](CC(C)C)NC(=O)[C@H](CC(C)C)NC(=O)[C@H](CCC(=O)O)NC(=O)[C@@H](N)Cc1ccc(O)cc1)C(=O)N[C@@H](CC(C)C)C(=O)N[C@H](C(=O)N[C@@H](CC(C)C)C(N)=O)[C@@H](C)O |
| 1.2 | 865 | 1010 | CC[C@H](C)[C@H](NC(=O)CNC(=O)[C@H](C)NC(=O)[C@H](C)NC(=O)[C@H](Cc1cnc[nH]1)NC(=O)[C@H](CC(N)=O)NC(=O)CNC(=O)[C@H](C)NC(=O)CNC(=O)[C@H](Cc1cnc[nH]1)NC(=O)[C@H](CC(C)C)NC(=O)[C@@H]1CCCN1C(=O)[C@H](CCC(=O)O)NC(=O)[C@@H](N)Cc1ccc(O)cc1)C(=O)N[C@@H](CC(C)C)C(=O)N[C@H](C(=O)N[C@@H](CC(C)C)C(N)=O)[C@@H](C)O (H-YEPLHGAGNHAAGILTL-NH2) |
| 5.1 | 143 | 729 | CC[C@H](C)[C@H](NC(=O)CNC(=O)[C@H](C)NC(=O)[C@H](C)NC(=O)[C@H](Cc1cnc[nH]1)NC(=O)[C@H](CC(N)=O)NC(=O)CNC(=O)[C@H](C)NC(=O)CNC(=O)[C@H](Cc1cnc[nH]1)NC(=O)[C@H](CC(C)C)NC(=O)[C@H](CC(C)C)NC(=O)[C@@H]1CCCN1C(=O)[C@@H](N)Cc1ccc(O)cc1)C(=O)N[C@@H](CC(C)C)C(=O)N[C@H](C(=O)N[C@@H](CC(C)C)C(N)=O)[C@@H](C)O (H-YPLLHGAGNHAAGILTL-NH2) |
| 1.7 | 1200 | 1990 | CC[C@H](C)[C@H](NC(=O)CNC(=O)[C@H](C)NC(=O)[C@H](C)NC(=O)[C@H](Cc1cnc[nH]1)NC(=O)[C@H](CC(N)=O)NC(=O)CNC(=O)[C@H](C)NC(=O)CNC(=O)[C@@H]1CCCN1C(=O)[C@H](CC(C)C)NC(=O)[C@H](CC(C)C)NC(=O)[C@H](CCC(=O)O)NC(=O)[C@@H](N)Cc1ccc(O)cc1)C(=O)N[C@@H](CC(C)C)C(=O)N[C@H](C(=O)N[C@@H](CC(C)C)C(N)=O)[C@@H](C)O (H-YELLPGAGNHAAGILTL-NH2) |
| 8.9 | 212 | 1890 | CC[C@H](C)[C@H](NC(=O)CNC(=O)[C@H](C)NC(=O)[C@H](C)NC(=O)[C@H](Cc1cnc[nH]1)NC(=O)[C@H](CC(N)=O)NC(=O)CNC(=O)[C@H](C)NC(=O)CNC(=O)[C@H](Cc1cnc[nH]1)NC(=O)[C@H](CC(C)C)NC(=O)[C@H](C)NC(=O)[C@H](CCC(=O)O)NC(=O)[C@@H](N)Cc1ccc(O)cc1)C(=O)N[C@@H](CC(C)C)C(=O)N[C@H](C(=O)N[C@@H](CC(C)C)C(N)=O)[C@@H](C)O (H-YEALHGAGNHAAGILTL-NH2) |
| 1.3 | 1040 | 1360 | CC[C@H](C)[C@H](NC(=O)CNC(=O)[C@H](C)NC(=O)[C@H](C)NC(=O)[C@H](Cc1cnc[nH]1)NC(=O)[C@H](CC(N)=O)NC(=O)[C@H](C)NC(=O)[C@H](C)NC(=O)CNC(=O)[C@H](Cc1cnc[nH]1)NC(=O)[C@H](CC(C)C)NC(=O)[C@H](CC(C)C)NC(=O)[C@H](CCC(=O)O)NC(=O)[C@@H](N)Cc1ccc(O)cc1)C(=O)N[C@@H](CC(C)C)C(=O)N[C@H](C(=O)N[C@@H](CC(C)C)C(N)=O)[C@@H](C)O (H-YELLHGAANHAAGILTL-NH2) |
|  | 8.29 | 187 | CC[C@H](C)[C@H](NC(=O)CNC(=O)[C@H](C)NC(=O)[C@H](C)NC(=O)[C@H](Cc1cnc[nH]1)NC(=O)[C@H](CC(N)=O)NC(=O)CNC(=O)[C@H](C)NC(=O)CNC(=O)[C@H](Cc1cnc[nH]1)NC(=O)[C@H](CC(C)C)NC(=O)[C@H](CC(C)C)NC(=O)[C@H](CCC(=O)O)NC(=O)[C@@H](N)Cc1ccc(O)cc1)C(=O)N[C@@H](CC(C)C)C(=O)N[C@H](C(=O)N[C@@H](CC(C)C)C(N)=O)[C@@H](C)O |
|  | 64 | 976 | CC[C@H](C)[C@H](NC(=O)CNC(=O)[C@H](C)NC(=O)[C@H](C)NC(=O)[C@H](Cc1cnc[nH]1)NC(=O)[C@H](CC(N)=O)NC(=O)CNC(=O)[C@H](C)NC(=O)CNC(=O)[C@H](Cc1cnc[nH]1)NC(=O)[C@H](CC(C)C)NC(=O)[C@H](CC(C)C)NC(=O)[C@H](CCC(=O)O)NC(=O)[C@H](Cc1ccc(O)cc1)NC(=O)[C@H](CC(C)C)NC(=O)[C@@H](N)CCCNC(=N)N)C(=O)N[C@@H](CC(C)C)C(=O)N[C@H](C(=O)N[C@@H](CC(C)C)C(N)=O)[C@@H](C)O (H-RLYELLHGAGNHAAGILTL-NH2) |

From ChEMBL document CHEMBL3102805, “Truncated Orexin Peptides: Structure-Activity Relationship Studies” (ACS Med Chem Lett, 2013)
